# Compound activity from PubChem.
# TAAR1 agonist: agonists of human TAAR1 | Q96RJ0 | CHO RD-HGA16 TAAR1, Fluo-8 calcium fluorescence; vehicle wells 0%, saturating PEA agonist 100% | activation, % at 3 µM | 0.99% of 360,000 active | AID 624467;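 active = activation above the mean activation of all test compounds in the run plus 3 SD, cut at about 38% in these data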
#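 Test system: RD-HGA16 (CHO) cells co-expressing Gα16 and hTAAR1; dosing: one-point dosing at 3 µM (nominal); timing: 17-24 h seeding, 75 min 37 °C dye, 30 min RT; signal: kinetic Fluo-8 calcium fluorescence; read-out basis: % activation relative to PEA EC100 response; controls: DMSO and PEA EC100; replicates: n 1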
# LANA-H2A inh: blocks KSHV LANA binding to histone H2A/H2B. cell-free LANA-H2A/H2B peptide, fluorescence polarization. inhibition, % (concentration not given with the values). 0.6% of 320,000 active. AID 2629; in the data active = inhibition mostly above about 10%, no sharp cut-off; inactive = mostly below about 6.7%
# Target sequence (Q9QR71 whole entry, looked up): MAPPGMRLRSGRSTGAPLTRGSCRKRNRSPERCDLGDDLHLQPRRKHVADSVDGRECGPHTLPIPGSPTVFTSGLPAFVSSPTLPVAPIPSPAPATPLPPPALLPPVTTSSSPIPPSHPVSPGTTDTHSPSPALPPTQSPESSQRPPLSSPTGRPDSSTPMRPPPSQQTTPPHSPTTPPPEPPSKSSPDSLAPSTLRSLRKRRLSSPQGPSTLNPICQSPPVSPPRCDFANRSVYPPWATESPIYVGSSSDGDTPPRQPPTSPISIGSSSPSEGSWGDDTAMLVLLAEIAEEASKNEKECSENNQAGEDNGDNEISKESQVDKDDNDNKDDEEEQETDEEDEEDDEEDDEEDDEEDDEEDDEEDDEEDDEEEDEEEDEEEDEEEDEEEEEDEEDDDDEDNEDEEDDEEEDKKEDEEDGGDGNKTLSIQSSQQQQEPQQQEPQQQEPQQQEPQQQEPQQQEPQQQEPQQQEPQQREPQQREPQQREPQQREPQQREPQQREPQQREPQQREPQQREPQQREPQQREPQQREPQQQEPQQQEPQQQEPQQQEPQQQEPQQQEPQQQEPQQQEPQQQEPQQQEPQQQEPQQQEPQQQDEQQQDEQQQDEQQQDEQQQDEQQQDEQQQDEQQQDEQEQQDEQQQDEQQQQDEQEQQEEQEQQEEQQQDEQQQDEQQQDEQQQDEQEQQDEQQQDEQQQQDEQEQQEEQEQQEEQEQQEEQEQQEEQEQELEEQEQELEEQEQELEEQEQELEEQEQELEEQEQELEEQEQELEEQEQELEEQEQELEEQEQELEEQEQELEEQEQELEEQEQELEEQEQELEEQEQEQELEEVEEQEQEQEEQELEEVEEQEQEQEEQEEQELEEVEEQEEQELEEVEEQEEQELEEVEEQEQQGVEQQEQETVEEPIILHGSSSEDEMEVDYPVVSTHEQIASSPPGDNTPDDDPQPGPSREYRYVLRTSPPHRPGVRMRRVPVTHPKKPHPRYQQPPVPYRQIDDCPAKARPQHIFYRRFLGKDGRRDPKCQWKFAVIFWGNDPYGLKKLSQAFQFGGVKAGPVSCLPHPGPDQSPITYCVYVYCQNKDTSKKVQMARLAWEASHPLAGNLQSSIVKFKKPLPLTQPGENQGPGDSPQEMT
# TAAR1 antag: antagonists of human TAAR1; CHO RD-HGA16 TAAR1, Fluo-8 calcium fluorescence, antagonist; inhibition, % at 3 µM; 1.5% of 360,000 active; Q96RJ0;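 active = inhibition above a per-plate cutoff, the mean inhibition of test compounds on that plate plus 3 SD, cut at about 49% in these data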;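 also: 0% = DMSO plus EC80 beta-PEA response and 100% = DMSO alone without agonist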
#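 Test system: CHO RD-HGA16 cells bearing hTAAR1 | Reagent: β-PEA, EC80 | Compound dosing: 3 µM, single point | Schedule: Dye loading 75 min at 37 °C, then 30 min room temperature | Signal: Calcium fluorescence with Fluo-8 | Evaluation: Percent inhibition of PEA-evoked calcium signal, max/basal emission ratio | Control set: DMSO-only wells and EC80 β-PEA-stimulated wells | Repeats: Singlicate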
# GPR7 antag: blocks human GPR7 receptor signaling. GPR7-expressing cells, fluorescence antagonist assay. inhibition, % at 4.4 µM. 1.1% of 290,000 active; in the data active = inhibition above about 16%, passing the limit was not always enough;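 also: cells stimulated with the agonist NPW; 0% = agonist with vehicle and 100% = vehicle without agonist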
# TRPN1 ag: agonists of zebrafish TRPN1 channel | HEK293 zebrafish TRPN1-YFP, Fluo-8 calcium fluorescence; 100% = response to 87 µM carbachol | activation, % at 3 µM | 0.18% of 220,000 active | AID 1424;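 active = activation above its plate's cutoff, the mean activation of test wells on that plate plus 3 SD, cut at about 19% in these data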;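 also: 0% = DMSO alone and 100% = 87 µM carbachol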
#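 Material: zebrafish TRPN1-YFP in HEK293 cells. Doses: one dose of 3 µM, 0.3% DMSO. Incubation: dye 1 h 37 °C plus 30 min RT. Measured by: intracellular calcium fluorescence with Fluo-8.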
# TRPML3 ag: human mucolipin-3 channel agonism. Q8TDD5. HEK293 TRPML3-YFP, Fluo-8 calcium fluorescence; 100% = the carbachol control signal. activation, % at 3 µM. 0.29% of 220,000 active. AID 1448;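 active = activation above its plate's cutoff, the mean activation of the plate's test wells plus 3 SD, cut at about 12% in these data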;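 also: 0% = DMSO only wells and 100% = carbachol wells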
#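 Test system: HEK293 cells stably carrying human TRPML3-YFP; Doses: single dose, 3 µM final nominal compound, 0.3% DMSO final; Schedule: dye loading 1 h 37 °C then 30 min ambient, 125 s read; Technique: Fluo-8 calcium fluorescence; Benchmarks: high control carbachol 87 µM, low control DMSO.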
# TAAR1 ag conf: confirmation of human TAAR1 agonists; shares compounds with TAAR1 agonist; CHO RD-HGA16 TAAR1, Fluo-8 calcium fluorescence; scaled: DMSO 0%, maximal phenethylamine 100%; activation, % at 3 µM; 82% of 2,400 active;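 active = activation above a cutoff set at the run's mean compound activation plus 3 SD, cut at about 39% in these data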
# Ga16 nonsel ag: nonselective agonism, TAAR1 counter-screen; activation, % at 3 µM; CHO-Ga16 parental, Fluo-8 calcium fluorescence; normalized to maximal ATP response, DMSO zero; 50% of 2,400 active; shares compounds with TAAR1 agonist;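 active = activation above the run cutoff, the mean activation over all tested wells plus 3 SD, cut at about 12% in these data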;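 also: 0% = DMSO wells and 100% = maximal ATP response on the peak over basal ratio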
# TAAR1 desens: TAAR1 response desensitization, agonist counter-screen; shares compounds with TAAR1 agonist; CHO RD-HGA16 hTAAR1, Fluo-8 calcium, beta-PEA response inhibition; inhibition, % at 3 µM; 46% of 2,400 active;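 active = inhibition above the run cutoff, the mean inhibition of all test compounds plus 3 SD, cut at about 49% in these data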;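 also: beta-PEA stimulus applied at its EC80; loss of beta-PEA calcium signal after compound pretreatment read as receptor desensitization; 0% = DMSO with beta-PEA at EC80 and 100% = DMSO alone without agonist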
# Ga16 nonsel ant: counter-screen for TAAR1 agonists: nonselective Ga16 antagonists; shares compounds with TAAR1 agonist; CHO-Ga16 ATP-induced calcium, Fluo-8 fluorescence; inhibition, % at 3 µM; 39% of 2,400 active; AID 651952;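 active = inhibition above the plate's mean compound inhibition plus 3 SD, computed per plate, cut at about 22% in these data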;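 also: 0% = EC80 ATP with DMSO and 100% = DMSO wells without ATP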
# Starred values were filed as active, the others as inactive; . = not tested or not shown. Hits are enriched below; roughly 3.4% of the tested compounds scored in any of these assays.
SMILES,TAAR1 agonist,LANA-H2A inh,TAAR1 antag,GPR7 antag,TRPN1 ag,TRPML3 ag,TAAR1 ag conf,Ga16 nonsel ag,TAAR1 desens,Ga16 nonsel ant
COc1cc(C(=O)NNC(=S)NC(=O)c2ccccc2C)cc(OC)c1OC,63*,0,-4,-2,3,5,33,44*,6,11
O=S1(=O)N[C@@H](Cc2ccccc2)COc2cccc(NCCCN3CCOCC3)c21,1,.,2,.,.,.,.,.,.,.
O=C(Nc1ccc(N2CCCC2)cc1)c1ccc(Br)o1,1,-3,18,14,-1,0,.,.,.,.
CN(C(=O)CSc1nc2scc(-c3ccccc3)c2c(=O)[nH]1)c1ccccc1,9,-3,24,.,.,.,.,.,.,.
O=C(NCCc1ccccc1)c1[nH]c(C(F)(F)F)nc1-c1ccccc1,69*,.,47,.,.,.,80*,10,58*,11
C(=N\Nc1nc(-c2ccccc2)cs1)/c1ccncc1,3,2,1,-4,2,1,.,.,.,.
COC(=O)c1cc(-c2ccccc2)n(CCN)c1C,46*,-3,29,.,.,.,51*,0,26,-1
C=CCC[C@@H](CCCCC)OC(=O)/C=C/[C@@H](O)[C@H](O)C[C@@H](O)CC=C,2,.,-38,.,.,.,.,.,.,.
O=C(NCCS(=O)(=O)N1CCN(c2ccccc2)CC1)C12CC3CC(CC(C3)C1)C2,7,.,-4,.,.,.,.,.,.,.
COc1ccc(/C=N/NC(=O)c2nnn(-c3nonc3N)c2-c2cccs2)cc1OC,12,4,22,2,.,.,.,.,.,.
Cc1cc(/C=C2\C(=N)N3N=C(c4ccco4)SC3=NC2=O)c(C)n1Cc1ccccc1,130*,1,103*,2,6,0,107*,79*,104*,91*
CC1=CC(C)(C)N(C(=O)c2ccccc2)c2ccc(C)cc21,65*,.,52*,13,9,5,71*,42*,69*,52*
Cc1sc(NC(=O)CSc2nnc(N)s2)c(C#N)c1C,4,1,10,-1,.,.,.,.,.,.
Cc1cc(C)nc(OC(C(=O)O)C(OCC(C)C)(c2ccccc2)c2ccccc2)n1 (centres undefined),108*,-4,4,-25,.,.,125*,74*,21,8
CCOc1ccccc1CN1CCNC(=O)C1CC(=O)N(C)CCc1ccccn1 (centres undefined),54*,1,-20,-10,.,.,60*,6,18,1
CSc1ccc(S(=O)(=O)N2CCC(C(=O)Nc3ccc(C(N)=O)cc3)CC2)cc1,5,-4,1,2,.,.,.,.,.,.
Nc1nc(-c2ccccc2)c(-c2ccccc2)n1N,4,-3,-1,5,.,.,.,.,.,.
CC(C)(C)N(Cc1ccccc1)C(=O)CN1C(=O)NC2(CCCCCC2)C1=O,14,0,12,.,.,.,.,.,.,.
c1ccc2c(c1)CCCC2C1=NCCN1 (centres undefined),91*,12,92*,-5,-1,0,93*,0,97*,11
COc1ccc(C(=O)NC(=S)NNC(=O)c2ccccc2C)cc1,170*,-1,92*,.,.,.,143*,105*,98*,75*
c1ccc(SCCOCCN2CCc3ccccc3C2)cc1,50*,0,-20,0,-1,0,62*,0,15,4
CC1(C)CC(=O)C=C(C#CC2CC2)C1,1,.,4,.,.,.,.,.,.,.
Cc1ccc(NS(=O)(=O)c2ccc(C(=O)N3CCCN(C)CC3)cc2)cc1,4,4,3,-8,-1,-1,.,.,.,.
O=C(NCCc1ccccc1)c1cc2ncc(Br)cn2n1,48*,-4,1,6,-1,0,57*,1,22,12
O=C(NCCc1ccccc1)c1ccc2c(=O)[nH]c3c(C(=O)NCC4CCCO4)sc(=S)n3c2c1 (centres undefined),65*,-6,52*,0,.,.,90*,6,82*,22*
SMILES,TAAR1 agonist,LANA-H2A inh,TAAR1 antag,GPR7 antag,TRPN1 ag,TRPML3 ag,TAAR1 ag conf,Ga16 nonsel ag,TAAR1 desens,Ga16 nonsel ant
Cc1nn(CCCC(=O)NCCc2ccccc2)c(=O)c2nccn12,44*,2,-34,4,.,.,66*,3,6,7
COc1ccccc1C(c1nnnn1Cc1ccccc1)N1CCN(C2CCCC2)CC1 (centres undefined),6,1,-3,8,1,1,.,.,.,.
O=C(/C=C/C(=O)N1CCc2ccccc2C1)N1CCc2ccccc2C1,82*,-2,47,3,1,0,87*,3,58*,8
Cc1ccc(C)c(OCC(O)CN2CCC(Cc3ccccc3)CC2)c1 (centres undefined),23,4,2,4,.,.,.,.,.,.
CC1(c2ccccc2)NC(=O)N(CC(=O)N2CCc3ccccc32)C1=O (centres undefined),48*,.,-27,.,.,.,17,9,-1,9
CCCCC(=O)Nc1ccc(C(=O)Nc2ccc(OC)cc2[N+](=O)[O-])cc1,99*,-10,76*,-5,1,1,18,4,26,20
Cc1cc(=O)oc2cc(OCC(=O)Nc3cccc(S(=O)(=O)N(C)C)c3)ccc12,1,-6,-19,-8,-1,0,.,.,.,.
O=C(NCCc1ccccc1)/C(=C\c1ccc([N+](=O)[O-])cc1)NC(=O)c1ccc(Br)cc1,56*,1,-15,-7,0,0,36,0,-3,9
Cc1cc(OCC(=O)NNC(=S)NC(=O)c2ccc(Br)o2)ccc1Cl,121*,1,66*,-4,.,.,98*,73*,75*,56*
COc1ccc(N/N=C/c2c(C(=O)O)ccc3ccccc23)cc1,62*,-4,6,3,7,0,62*,13*,35,18
